An excerpt weighted towards active compounds, which were near 1.7% of everything screened.
NS3 helicase inh: inhibitors of Hepatitis C virus NS3 helicase | inhibition, % at 10.9 µM | NS3 helicase DNA unwinding, Cy5 molecular beacon fluorescence | 290,000 compounds, 0.56% hits;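 active means inhibition above the mean of all tested compounds plus 3 SD, set per campaign, cut at about 35% in these data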;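 further: 0% = DMSO wells and 100% = thioflavine S control wells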
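System: HCV NS3 helicase fragment; control set: DMSO and thioflavine S; technique: Cy5 fluorescence at 0 and 60 min, beacon hairpin quenching; reagent: beacon DNA duplex substrate plus ATP; replicates: singlicate; schedule: 1 h reaction at 25 °C, ATP-initiated; medium: MOPS buffer pH 6.5 with MgCl2, DTT, Tween20, BSA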
EBNA-1 inhibitor: blocks EBNA-1 binding to DNA; inhibition, % at 14.8 µM; 300,000 compounds, 0.34% hits; AID 1950; EBNA-1 DNA binding, fluorescence polarization; in the data active means inhibition above about 28%
EBV gp42 inh: EBV gp42 inhibition | Q1HVG2 | Fluorescence polarization binding assay, mP read-out | inhibition, % (tested at 21.74 µM) | 220,000 compounds, 0.42% hits | AID 1085; in the data active means inhibition above about 50%
Target sequence (Q1HVG2 whole entry, looked up): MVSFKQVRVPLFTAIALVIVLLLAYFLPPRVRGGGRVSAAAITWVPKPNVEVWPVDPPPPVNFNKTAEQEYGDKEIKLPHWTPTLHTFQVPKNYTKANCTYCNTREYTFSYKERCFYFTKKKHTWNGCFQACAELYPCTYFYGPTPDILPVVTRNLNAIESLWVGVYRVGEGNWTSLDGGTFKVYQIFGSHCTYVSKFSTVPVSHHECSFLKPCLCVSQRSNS
ZTA counter: counter-screen for EBNA-1 inhibitors: inhibitors of Epstein-Barr virus ZTA. ZTA-DNA binding, fluorescence polarization. AID 2234. inhibition, % at 11 µM. P03206. 320,000 compounds, 0.15% hits; in the data active means inhibition above about 33%
Target sequence (P03206 whole entry, looked up): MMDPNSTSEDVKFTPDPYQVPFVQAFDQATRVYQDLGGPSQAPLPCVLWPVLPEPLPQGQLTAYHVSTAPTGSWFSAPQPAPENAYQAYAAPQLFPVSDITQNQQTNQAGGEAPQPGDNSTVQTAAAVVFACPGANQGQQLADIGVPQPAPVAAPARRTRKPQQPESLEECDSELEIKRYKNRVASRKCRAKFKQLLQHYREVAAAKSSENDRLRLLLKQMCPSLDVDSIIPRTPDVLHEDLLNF
HCV core dimer: HCV core protein dimerization inhibition; TR-FRET GST/Flag-core106 dimerization, 1536-well; inhibition, % at 5 µM; 300,000 compounds, 0.33% hits; AID 1899;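 active means inhibition above the mean of all tested compounds plus 3 SD, set per screening campaign, cut at about 45% in these data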
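Material: GST/Flag-tagged HCV core106 proteins. Incubation: 4 h, 22.5 °C incubation. Read-out basis: inhibition (%) from 671 over 617 nm ratio. Measured by: TR-FRET, excitation 340 nm, emission 617 and 671 nm.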
MEX-5 binding: C. elegans MEX-5 TCR-2 RNA binding activity; Q9XUB2; MEX-5/FITC-TCR2 RNA binding, fluorescence polarization; hits give low values; activity score (negative = inhibition of binding), % at 10 µM; 300,000 compounds, 0.38% hits;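 active means inhibition past about -25% in most replicates, and total fluorescence under double the plate's negative control median, limit read from the data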;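 further: 0% = DMSO and -100% = 5 µM competing unlabeled TCR2 RNA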
* = called active by the depositor; u = inconclusive; x = no result given.

SMILES	NS3 helicase inh	EBNA-1 inhibitor	EBV gp42 inh	ZTA counter	HCV core dimer	MEX-5 binding
CCOc1ccc(-n2nnc3c(=O)n(CC(=O)N4CCCc5ccccc54)cnc32)cc1	3	6	-10	4	10	0
Cc1ccc(CNC(=O)C2(S(=O)(=O)c3ccccc3)CC=CC2)cc1	2	-1	x	0	-4	-2
O=C(c1ccc(Cn2cc([N+](=O)[O-])cn2)o1)N1CCCCCC1	-2	-10	x	-17	-13	-1
CCC1Oc2ccc(C)cc2N(CC(=O)NCCCN2CCOCC2)C1=O (stereo unspecified)	-6	-5	x	-7	-1	4
Cc1ccc(-n2nnc3c(=O)n(CC(=O)c4ccccc4)cnc32)cc1	9	22	-12	-1	8	1
CC(=O)c1ccc(N=C2NC(=O)C(CO)(CO)S2)cc1	14	-9	x	-3	2	0
Cc1nn(-c2cccc(Cl)c2)c2nc(-c3ccco3)cc(C(=O)O)c12	-3	5	-2	14	10	-3
NS(=O)(=O)c1ccc(N=Nc2c[nH]c(=O)c(O)c2)cc1	9	-6	-9	-8	-27	-89*
Cc1cccc(C)c1C(=NCCN(C)C)c1ccccc1	x	-7	x	7	-2	-2
COc1cc(/C=N/NC(N)=S)ccc1OCC(=O)Nc1ccc(C)cc1	-7	47*	-12	34*	2	2
COc1ccc(/C=C/c2ccccc2)cc1[C@H]1[C@H]2C=CC[C@@H](C)[C@@H]2C(=O)N1Cc1ccccc1	x	3	-30	1	18	-2
O=C(/C(=C(\[O-])c1ccccc1)[n+]1ccc2ccccc2c1)c1ccc(Cl)cc1	-2	-3	67*	-21	1	-10
O=C1Nc2cc(Cl)cnc2N2CCCC12 (stereo unspecified)	-5	4	72*	-19	3	-37*
CCN1CC=C2C(C1)C(c1ccc(Cl)s1)C(C#N)=C(N)C2(C#N)C#N (stereo unspecified)	10	-2	88*	0	0	u
N#CC(C#N)=Cc1ccc(-c2ccc(S(=O)(=O)N=C(N)N)cc2)o1	2	-10	10	-1	17	-38*
COc1ccc(/C=C/C(=O)OCC(=O)NCC2CCCO2)cc1 (stereo unspecified)	-3	2	-25	-10	-10	0
O=C(Nc1ccc(-n2nncc2-c2ccco2)cc1)c1cccc(F)c1	11	3	-19	6	6	2
Cc1cccn2c(=O)c3cc(C(=O)NCc4ccco4)c(=N)n(CCOCCO)c3nc12	3	-12	75*	-15	18	-8
COC(=O)CCC(=O)OC1(C)C(=O)C2=CN(Cc3ccco3)C(c3ccc(OC)cc3)=CC2=C(Br)C1=O (stereo unspecified)	x	11	x	5	18	-37*
O=C(Nc1ccc(Oc2ccccc2)cc1)C1CC1	-13	10	-30	-2	-3	-1
N#CC(C#N)=c1ccc2c(c1)NC1(CCCCC1)N=2	21	38*	10	40*	-8	-2
Cc1ccc(C)c2nc3sc(C(=O)N4CCCc5ccccc54)c(N)c3cc12	21	10	142*	21	-9	-9
COc1ccc(C(=O)Nc2cccc(/C=C(\CCC(=O)O)c3nc4ccccc4s3)c2)cc1	-13	9	-4	18	64*	-1
C/C(=N/OC(=O)c1c(-c2c(Cl)cccc2Cl)noc1C)c1cnccn1	9	-3	55*	-16	0	2
CCOc1ccc(C(=O)N[C@H](C(=O)Nc2cccc(S(=O)(=O)N3CCCCC3)c2)C(C)C)cc1	14	42*	-175	-13	10	-3
SMILES	NS3 helicase inh	EBNA-1 inhibitor	EBV gp42 inh	ZTA counter	HCV core dimer	MEX-5 binding
O=C(c1ccccc1Cc1ccccc1)N1CCN(S(=O)(=O)c2ccccc2Br)CC1	x	2	x	0	9	-2
COc1ccc(-n2nc3c(=O)[nH][nH]c3cc2=O)cc1	17	1	-17	-2	-8	-79*
O=C(NNC(=O)c1cccs1)c1ccc(Br)cc1	-6	-6	x	-7	-2	0
Cc1cccc(N(C)S(=O)(=O)c2nnc(NC(=O)c3ccco3)s2)c1	7	0	x	5	4	-33*
O=C(NC(=S)Nn1cnc2c(cnn2-c2ccccc2)c1=O)c1ccc(Oc2ccccc2)cc1	1	31*	-6	-1	24	1
CCN(CC)S(=O)(=O)c1cccc(C(=O)N/N=C/c2cccc(O)c2O)c1	46*	4	-11	-14	-1	0
CC1=CC(C#N)(C#N)C(C#N)(C#N)C(c2ccccc2)N1 (stereo unspecified)	-1	-16	114*	9	8	-53*
O=c1cc(CSc2nnnn2-c2ccccc2)nc2scc(-c3ccccc3)n12	10	8	-28	-9	60*	0
O=C(/C=C/c1ccc(N2CCC(c3ccccc3)=N2)cc1)c1ccccc1	3	5	53*	12	13	5
CCOC(=O)C1=NN(c2ccccc2)C2C(=O)N(c3ccccc3OC)C(=O)C12 (stereo unspecified)	-4	-7	3	-5	-3	-2
CCc1c(C(=O)N/N=C/c2ccco2)nnn1-c1nonc1N	0	3	x	14	0	-1
COc1cc(/C=C/[N+](=O)[O-])ccc1OC(=O)c1cc2ccccc2oc1=O	10	-3	x	-7	70*	2
Cc1cccc(Nc2nc(-c3ccccc3)c(C(=O)Nc3cccnc3)s2)c1	-19	8	0	11	-53	0
Cc1ccc(-c2[nH]c3cc(C(N)=O)ccc3c(=O)c2O)cc1	x	-3	-14	-16	-23	-70*
O=C1NC(=O)/C(=C/c2ccc(-c3cc(C(=O)O)ccc3Cl)o2)S1	18	6	x	12	-3	-9
O=C(Nc1ccc2c(c1)nc1n2CCN(C2CCCCC2)C1)NC1CCCCC1	-30	-8	83*	-9	5	-8
CC(OC(=O)Cc1c[nH]c2ccccc12)C(=O)Nc1ccccc1F (stereo unspecified)	x	-2	x	9	-2	-2
O=C(NNc1nc2ccccc2s1)Nc1ccc(F)cc1	-7	-5	-6	-4	2	1
O=c1c(/C=C(\O)c2ccccc2)nc2ccccc2n1-c1ccccc1	10	-1	176*	15	16	-53*
C(=N\N1CCOCC1)/c1nc(-c2ccccc2)n2ccccc12	4	8	62*	-1	-15	1
Oc1ccc(/C=N/Nc2ccc(Cl)nn2)c(O)c1O	22	2	x	-9	-22	-48*
COC(=O)Oc1cncc(C(=O)O)c1	3	-4	-19	16	-2	-1
